Screening data as filed in PubChem.
Only some compounds are listed: those with a hit (about 3% of all), similar ones and a draw of the others.
5HT1a ag – human 5-HT1a receptor agonists, primary screen, cell-based, CHO, Ga15 NFAT-bla reporter. AID 567, 2006. CHO 5-HT1a Ga15 NFAT-bla reporter, FRET ratio; 0% basal, 100% maximal reference agonist. 5-hydroxytryptamine receptor 1A (Homo sapiens), P08908. 65,000 tested, 0.56% active. activation, % at 10 µM;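 active means activation above the screen-wide mean activation plus 3 SD, cut at about 19% in these data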;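 further: 0% = DMSO wells and 100% = 5-CT at EC100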
Target sequence (P08908 whole entry, looked up): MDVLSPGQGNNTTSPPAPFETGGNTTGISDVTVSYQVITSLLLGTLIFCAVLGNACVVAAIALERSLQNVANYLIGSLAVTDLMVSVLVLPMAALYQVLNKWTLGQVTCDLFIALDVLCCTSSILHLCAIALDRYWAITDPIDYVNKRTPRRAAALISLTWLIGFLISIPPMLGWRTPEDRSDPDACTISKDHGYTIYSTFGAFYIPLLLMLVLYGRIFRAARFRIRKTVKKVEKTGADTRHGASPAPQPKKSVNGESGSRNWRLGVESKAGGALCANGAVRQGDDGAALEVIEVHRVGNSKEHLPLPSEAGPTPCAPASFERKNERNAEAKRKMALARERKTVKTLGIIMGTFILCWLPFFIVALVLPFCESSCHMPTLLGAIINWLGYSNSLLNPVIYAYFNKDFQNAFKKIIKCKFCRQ
5HT1E antag – 5-HT1E receptor antagonists, primary screen, cell-based, HTS; inhibition, % at 6 µM; 65,000 tested, 0.99% active; 5-hydroxytryptamine receptor 1E (Homo sapiens), P28566; CHO 5-HT1E Ga15 NFAT-bla reporter, FRET, antagonist;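 active means inhibition above a set limit, the mean inhibition across every tested compound plus 3 SD, cut at about 29% in these data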;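 further: signal is the 460 over 535 nm emission ratio of beta-lactamase substrate; 0% = agonist plus DMSO wells and 100% = wells without agonist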
5-HT1A blocker – human 5-HT1a receptor antagonists, primary screen, cell-based, CHO, Ga15 NFAT-bla reporter; CHO 5-HT1a Ga15 NFAT-bla reporter, antagonist mode; inhibition, % at 10 µM; 62,000 tested, 0.68% active;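 active means inhibition above the mean of all tested compounds plus 3 SD, cut at about 43% in these data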;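 further: receptor stimulated by 5-CT agonist at 100 nM near EC80; beta-lactamase reporter measured by ratiometric fluorescence of a cleavable substrate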
S1P3 agonist – human S1P3 receptor agonists, primary screen, cell-based, primary and confirmation, NFAT-BLA reporter. activation, % at 4.5 µM. S1P3 NFAT-BLA reporter cells, agonism, FRET ratio; relative to 1 µM S1P, basal subtracted. 60,000 tested, 0.1% active. Sphingosine 1-phosphate receptor 3 (Homo sapiens), Q99500. AID 373, 2006;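 active means activation above the screen-wide mean plus 3 SD, cut at about 4.5% in these data, passing the limit was not always enough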
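Benchmarks: high control 1 µM S1P / System: stable CHO line with human S1P3, Gα16, NFAT-BLA reporter / Dosing: single compound concentration, 4.5 µM final / Timing: 4 h compound at 37 °C, 2 h substrate at RT / Measured by: FRET β-lactamase substrate fluorescence, excitation 405 nm, 460/535 nm emission ratio, background-subtracted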
5HT1E ag – 5-HT1E receptor agonists, primary screen, cell-based, HTS | 5-hydroxytryptamine receptor 1E (Homo sapiens), P28566 | CHO 5-HT1E Ga15 NFAT-bla reporter, FRET; 0% DMSO wells, 100% control agonist wells | activation, % at 6 µM | 65,000 tested, 0.69% active | AID 574, 2007;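 active means activation above a set limit, the screen-wide mean activation plus 3 SD, cut at about 8.5% in these data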;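 further: 100% = positive control agonist at 1 µM giving full maximal response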
S1P1 ag-PAM – S1P1 agonists and agonism potentiators, primary screen, cell-based, primary and confirmation screens, CRE-bla reporter. S1P1 CRE-bla cells, forskolin, beta-lactamase FRET, potentiator mode; S1P1 agonist co-added at EC20, 2 nM; 100% = saturating reference agonist, 0% = basal. 56,000 tested, 0.57% active. Sphingosine 1-phosphate receptor 1 (Homo sapiens), P21453. AID 449, 2006. activation, % at 9.5 µM;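 active means activation above a cutoff set at the mean activation of all tested compounds plus 3 SD, cut at about 54% in these data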;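 further: forskolin at 4 µM as EC80 and the EC20 agonist is SEW2871; 100% = SEW2871 at its EC100 plus forskolin at EC80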
An asterisk follows results filed as active; x = not tested or not shown.

SMILES	5HT1a ag	5HT1E antag	5-HT1A blocker	S1P3 agonist	5HT1E ag	S1P1 ag-PAM
Cc1nc2c(sc3nc4c(cc32)COC(C)(C)C4)c(=O)n1CC(=O)NCc1ccco1	-3	31*	17	x	0	x
CC(CCc1ccco1)NC(=O)Cn1ncc2c1-c1ccccc1OC2 (stereo unspecified)	0	15	4	0	0	-2
CC(=O)N1CCN(c2ccc(NCc3ccc4c(c3)OCO4)cc2)CC1	43*	-3	-7	0	0	-26
COC(=O)c1sccc1NC(=O)c1cc2c(s1)CCCC2	30*	7	40	-1	-1	22
CCOC(=O)c1nc(S(C)(=O)=O)ncc1Cl	-2	75*	86*	0	0	-54
CN(C)c1nc(N)nc(CSc2n[nH]c(-c3ccccc3)n2)n1	-2	30*	-15	2	0	-57
COc1ccc(COC(=O)C2=C(C)NC(=O)NC2c2ccc(O)c(OC)c2)cc1 (stereo unspecified)	-3	-1	0	0	0	15
COc1ccc(OC)c(C(c2nnnn2C2CCCC2)N2CCN(c3ccccc3)CC2)c1 (stereo unspecified)	-1	-11	33	0	1	11
Cc1noc(C)c1CSc1nnc2n(-c3ccccc3)c(=O)c3ccccc3n12	1	-2	-12	0	0	-3
Cc1cc(NC(=O)CSc2ccc(-c3nc4cc(C)c(C)cc4[nH]3)cn2)no1	1	31*	22	x	1	x
COC(=O)Cn1cnc(=O)c(C#N)c1/C=C/N(C)C	-6	-9	-12	-2	0	-12
CC(=O)c1cc(OC(=O)c2ccncc2)ccc1OC(=O)c1ccncc1	-3	2	-2	0	0	-19
CCOC(=O)c1[nH]c(C)c(C(=O)Nc2cc(Cl)ccc2C)c1C	-3	44*	32	-1	0	0
CCc1nnc(NC(=O)CSc2nnc(CNc3ccc(Cl)cc3)o2)s1	-3	5	2	-1	0	1
CC#CCN(CC#CC)S(=O)(=O)c1ccc(-n2cnnn2)c(OC)c1	2	5	26	0	1	-6
O=C(O)C1CCCN1S(=O)(=O)c1ccc2ccccc2c1 (stereo unspecified)	-1	-9	-3	x	0	x
O=C(c1cc(-c2ccco2)on1)N1CCN(C(c2ccccc2)c2ccccc2)CC1	-5	-16	43*	0	0	60*
c1ccc(-c2nnc(-c3ccccn3)nn2)nc1	-1	-5	6	x	0	x
Nc1cccc2cnccc12	-2	33*	30	-2	0	20
CCOc1ccccc1N1CCN(C(=O)c2ccncc2)CC1	0	2	-1	-1	2	6
CCn1c2ccccc2c2nnc(SCC(=O)c3ccccc3)nc21	3	31*	-13	0	-1	-70
CCOC(=O)N1CCC(Nc2c(N3CCN(c4cc(Cl)ccc4C)CC3)c(=O)c2=O)CC1	64*	8	-5	-1	1	-2
CCn1cc(C(=O)OCC(=O)NCc2ccc3c(c2)OCO3)c(=O)c2ccc(C)nc21	-1	4	-8	0	0	-21
c1ccc(C(Cc2nc(-c3ccncc3)no2)c2ccccc2)cc1	-1	4	37	42*	-1	x
Clc1ccc2[nH]c3c(NCCCN4CCOCC4)ncnc3c2c1	3	23	x	-2	-1	-46
